Measurements published in publication PMC6543826 (Bioorganic chemistry, 2018).
Several values for one entry are separate records, joined by “and”; a condition that tells them apart may be missing. Equal values may be shown once.

Assays:
[1] = target: JNK2 (Homo sapiens, UniProt P45984); assay: in vitro kinase assay, GST-c-Jun; type: biochemical
[2] = tested on: NCI-H226; assay: cells; type: cell-based
[3] = tested on: RPMI-8226; assay: cells; type: cell-based
[4] = tested on: A549/ATCC; assay: cells; type: cell-based
[5] = tested on: NCI-H23; assay: cells; type: cell-based
[6] = tested on: MCF7; assay: cells; type: cell-based
[7] = tested on: K-562; assay: cells; type: cell-based
[8] = tested on: UACC-62; assay: cells; type: cell-based
[9] = tested on: SR; assay: cells; type: cell-based
[10] = tested on: ACHN; assay: cells; type: cell-based
[11] = tested on: SN12C; assay: cells; type: cell-based
[12] = tested on: OVCAR-3; assay: cells; type: cell-based
[13] = tested on: MDA-MB-435; assay: cells; type: cell-based
[14] = tested on: HCT-15; assay: cells; type: cell-based
[15] = target: ERK2 (Rattus norvegicus, UniProt P63086); assay: in vitro radioactive kinase assay, Ets-1 phosphorylation by ERK2; type: biochemical
How it was run: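 Activated rat ERK2 (2 nM) was tested with His-Ets-1 (1–138) at 28–30 °C in HEPES pH 7.5 buffer with 11 mM MgCl2, BSA and 5% DMSO. Reactions were started with [γ-32P]ATP (10 or 100 μM).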

[16] = tested on: CCRF-CEM; assay: cells; type: cell-based
[17] = tested on: MDA-MB-468; assay: cells; type: cell-based
[18] = tested on: NCI-H460; assay: cells; type: cell-based
[19] = tested on: SNB-75; assay: cells; type: cell-based
[20] = tested on: RXF 393; assay: cells; type: cell-based
[21] = tested on: KM 12; assay: cells; type: cell-based
[22] = tested on: SK-MEL-28; assay: cells; type: cell-based
[23] = tested on: MALME-3M; assay: cells; type: cell-based
[24] = target: p38MAPKα (Homo sapiens, UniProt Q16539); assay: in vitro kinase assay, GST-ATF2; type: biochemical
[25] = tested on: IGROV1; assay: cells; type: cell-based
[26] = tested on: HCC-2998; assay: cells; type: cell-based
[27] = tested on: SNB-19; assay: cells; type: cell-based
[28] = tested on: BT-549; assay: cells; type: cell-based
[29] = tested on: MOLT-4; assay: cells; type: cell-based
[30] = tested on: SF-539; assay: cells; type: cell-based
[31] = tested on: OVCAR-5; assay: cells; type: cell-based
[32] = tested on: SF-295; assay: cells; type: cell-based
[33] = tested on: UO-31; assay: cells; type: cell-based
[34] = tested on: M14; assay: cells; type: cell-based
[35] = tested on: SK-OV-3; assay: cells; type: cell-based
[36] = tested on: SK-MEL-5; assay: cells; type: cell-based

p38MAPKα, sequence (Q16539 whole entry): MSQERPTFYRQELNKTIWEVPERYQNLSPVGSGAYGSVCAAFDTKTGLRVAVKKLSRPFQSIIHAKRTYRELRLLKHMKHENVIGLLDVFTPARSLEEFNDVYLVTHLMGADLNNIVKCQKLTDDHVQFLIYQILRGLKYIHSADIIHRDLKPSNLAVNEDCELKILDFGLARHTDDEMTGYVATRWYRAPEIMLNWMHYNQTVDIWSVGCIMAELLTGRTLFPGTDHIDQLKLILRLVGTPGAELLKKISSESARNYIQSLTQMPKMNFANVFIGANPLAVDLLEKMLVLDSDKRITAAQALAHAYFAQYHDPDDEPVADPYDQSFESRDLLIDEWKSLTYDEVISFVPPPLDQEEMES
ERK2, sequence (P63086 whole entry): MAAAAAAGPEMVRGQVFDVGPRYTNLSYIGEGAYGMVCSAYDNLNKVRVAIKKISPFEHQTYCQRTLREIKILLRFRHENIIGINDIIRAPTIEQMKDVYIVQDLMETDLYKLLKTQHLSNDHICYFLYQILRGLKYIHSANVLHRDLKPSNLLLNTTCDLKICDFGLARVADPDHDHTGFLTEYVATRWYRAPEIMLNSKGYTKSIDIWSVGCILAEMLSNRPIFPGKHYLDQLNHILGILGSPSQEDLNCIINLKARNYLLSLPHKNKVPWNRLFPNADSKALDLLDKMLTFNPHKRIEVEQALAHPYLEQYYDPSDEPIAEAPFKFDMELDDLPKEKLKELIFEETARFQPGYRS
JNK2, sequence (P45984 whole entry): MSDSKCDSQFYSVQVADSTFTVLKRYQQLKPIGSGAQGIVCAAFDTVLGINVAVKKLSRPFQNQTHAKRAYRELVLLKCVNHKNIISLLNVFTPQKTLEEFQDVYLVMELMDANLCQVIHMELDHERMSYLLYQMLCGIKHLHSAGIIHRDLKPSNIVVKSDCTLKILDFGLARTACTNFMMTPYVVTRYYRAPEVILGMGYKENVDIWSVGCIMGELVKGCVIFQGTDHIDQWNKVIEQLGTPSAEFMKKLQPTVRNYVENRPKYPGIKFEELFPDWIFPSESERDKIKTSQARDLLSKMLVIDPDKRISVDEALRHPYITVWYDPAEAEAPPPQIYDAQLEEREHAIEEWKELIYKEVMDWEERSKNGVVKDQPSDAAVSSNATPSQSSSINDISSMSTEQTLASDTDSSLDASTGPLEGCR

## O=C1c2ccccc2C(=O)c2c1oc1c2c(=O)[nH]c2ccc(Cl)cc21 [3b, 2-Chloronaphtho[2′,3′:4,5]furo[3,2-c]quinoline-6,7,12(5H)-trione]
[1]
  IC50: 24000 ± 1240 nM
  ability to inhibit JNK2 (in words): little tendency to inhibit
[2]; Homo sapiens, NCI-H226
  GI50: 140 nM
[2]; Homo sapiens, NCI-H226, read-out: LC50
  CC50: 870 nM
[2]; NCI-H226, 10^−5 M, 48 h
  Growth percent (G%): −28.80%
[2]; NCI-H226, five-dose
  TGI: 350 nM
[3]; Homo sapiens, RPMI-8226
  GI50: 390 nM
[3]; Homo sapiens, RPMI-8226, read-out: LC50
  CC50: > 100000 nM
[3]; RPMI-8226, 10^−5 M, 48 h
  Growth percent (G%): 4.83%
[3]; RPMI-8226, five-dose
  TGI: 2630 nM
[4]; A549/ATCC, 10^−5 M, 48 h
  Growth percent (G%): −0.05%
[4]; A549/ATCC, five-dose
  TGI: 2880 nM
[4]; Homo sapiens, A549
  GI50: 1020 nM
[4]; Homo sapiens, A549, read-out: LC50
  CC50: 8320 nM
[5]; Homo sapiens, NCI-H23
  GI50: 350 nM
[5]; Homo sapiens, NCI-H23, read-out: LC50
  CC50: 7080 nM
[5]; NCI-H23, 10^−5 M, 48 h
  Growth percent (G%): 21.21%
[5]; NCI-H23, five-dose
  TGI: 1820 nM
[6]; Homo sapiens, MCF7
  GI50: 230 nM
[6]; Homo sapiens, MCF7, read-out: LC50
  CC50: 18600 nM
[6]; MCF7, 10^−5 M, 48 h
  Growth percent (G%): 0.70%
[6]; MCF7, five-dose
  TGI: 1050 nM
[7]; Homo sapiens, K562
  GI50: 370 nM
[7]; Homo sapiens, K562, read-out: LC50
  CC50: 50100 nM
[7]; K-562, 10^−5 M, 48 h
  Growth percent (G%): 12.90%
[7]; K-562, five-dose
  TGI: 2000 nM
[8]; Homo sapiens, UACC-62
  GI50: 280 nM
[8]; Homo sapiens, UACC-62, read-out: LC50
  CC50: 3980 nM
[8]; UACC-62, 10^−5 M, 48 h
  Growth percent (G%): 75.08%
[8]; UACC-62, five-dose
  TGI: 1150 nM
[9]; 10^−5 M, 48 h
  Growth percent (G%): 33.72%
[9]; Homo sapiens
  GI50: 500 nM
[9]; Homo sapiens, read-out: LC50
  CC50: > 100000 nM
[9]; five-dose
  TGI: 3980 nM
[10]; 10^−5 M, 48 h
  Growth percent (G%): −14.18%
[10]; Homo sapiens
  GI50: 200 nM
[10]; Homo sapiens, read-out: LC50
  CC50: 2630 nM
[10]; five-dose
  TGI: 580 nM
[11]; 10^−5 M, 48 h
  Growth percent (G%): −26.26%
[11]; Homo sapiens
  GI50: 200 nM
[11]; Homo sapiens, read-out: LC50
  CC50: 1350 nM
[11]; five-dose
  TGI: 470 nM
[12]; Homo sapiens, OVCAR-3
  GI50: 240 nM
[12]; Homo sapiens, OVCAR-3, read-out: LC50
  CC50: 1820 nM
[12]; OVCAR-3, 10^−5 M, 48 h
  Growth percent (G%): −68.37%
[12]; OVCAR-3, five-dose
  TGI: 560 nM
[13]; Homo sapiens, MDA-MB-435
  GI50: 300 nM
[13]; Homo sapiens, MDA-MB-435, read-out: LC50
  CC50: 4070 nM
[13]; MDA-MB-435, 10^−5 M, 48 h
  Growth percent (G%): 10.25%
[13]; MDA-MB-435, five-dose
  TGI: 1200 nM
[14]; HCT-15, 10^−5 M, 48 h
  Growth percent (G%): −31.10%
[14]; HCT-15, five-dose
  TGI: 510 nM
[14]; Homo sapiens, HCT-15
  GI50: 210 nM
[14]; Homo sapiens, HCT-15, read-out: LC50
  CC50: 2000 nM
[15]; 5 μM inhibitor, 100 μM vs 10 μM Ets-1, 100 μM ATP
  effect of excess Ets-1 (100 μM) on inhibition of ERK2: did not rescue
[15]; ERK2 IC50, 10 μM ATP
  IC50: 200 ± 10 nM
[15]; ERK2 IC50, 100 μM ATP, 10 μM Ets-1
  IC50: 600 ± 100 nM
[15]; ERK2 IC50 at 100 μM ATP /10mM Ets-1, Table 4, 100 μM ATP /10mM Ets-1
  IC50: 600 ± 100 nM
[16]; 10^−5 M, 48 h
  Growth percent (G%): 29.04%
[16]; Homo sapiens
  GI50: 410 nM
[16]; Homo sapiens, read-out: LC50
  CC50: > 100000 nM
[16]; five-dose
  TGI: 4860 nM
[17]; Homo sapiens, MDA-MB-468
  GI50: 250 nM
[17]; Homo sapiens, MDA-MB-468, read-out: LC50
  CC50: 4570 nM
[17]; MDA-MB-468, 10^−5 M, 48 h
  Growth percent (G%): −32.41%
[17]; MDA-MB-468, five-dose
  TGI: 870 nM
[18]; Homo sapiens, NCI-H460
  GI50: 220 nM
[18]; Homo sapiens, NCI-H460, read-out: LC50
  CC50: 1480 nM
[18]; NCI-H460, 10^−5 M, 48 h
  Growth percent (G%): −69.73%
[18]; NCI-H460, five-dose
  TGI: 490 nM
[19]; Homo sapiens, SNB-75
  GI50: 160 nM
[19]; Homo sapiens, SNB-75, read-out: LC50
  CC50: 1290 nM
[19]; SNB-75, 10^−5 M, 48 h
  Growth percent (G%): −9.01%
[19]; SNB-75, five-dose
  TGI: 420 nM
[20]; Homo sapiens, RXF 393
  GI50: 210 nM
[20]; Homo sapiens, RXF 393, read-out: LC50
  CC50: 2510 nM
[20]; RXF 393, 10^−5 M, 48 h
  Growth percent (G%): −46.34%
[20]; RXF 393, five-dose
  TGI: 580 nM
[21]; Homo sapiens, KM12
  GI50: 450 nM
[21]; Homo sapiens, KM12, read-out: LC50
  CC50: 27500 nM
[21]; KM 12, 10^−5 M, 48 h
  Growth percent (G%): 0.12%
[21]; KM 12, five-dose
  TGI: 3020 nM
[22]; Homo sapiens, SK-MEL-28
  GI50: 340 nM
[22]; Homo sapiens, SK-MEL-28, read-out: LC50
  CC50: 4680 nM
[22]; SK-MEL-28, 10^−5 M, 48 h
  Growth percent (G%): −11.84%
[22]; SK-MEL-28, five-dose
  TGI: 1230 nM
[23]; Homo sapiens, Malme-3M
  GI50: 230 nM
[23]; Homo sapiens, Malme-3M, read-out: LC50
  CC50: 850 nM
[23]; MALME-3M, 10^−5 M, 48 h
  Growth percent (G%): −51.66%
[24]
  ability to inhibit p38MAPKα (in words): little tendency to inhibit
[24]; p38MAPKα IC50, 10 μM GST-ATF2
  IC50: 28000 nM and 27900 nM
[25]; Homo sapiens, IGROV-1
  GI50: 220 nM
[25]; Homo sapiens, IGROV-1, read-out: LC50
  CC50: 3470 nM
[25]; IGROV1, 10^−5 M, 48 h
  Growth percent (G%): −3.63%
[25]; IGROV1, five-dose
  TGI: 740 nM
[26]; HCC-2998, 10^−5 M, 48 h
  Growth percent (G%): 65.07%
[26]; HCC-2998, five-dose
  TGI: 2570 nM
[26]; Homo sapiens, HCC 2998, read-out: LC50
  CC50: 9120 nM
[27]; Homo sapiens, SNB-19
  GI50: 310 nM
[27]; Homo sapiens, SNB-19, read-out: LC50
  CC50: 6170 nM
[27]; SNB-19, 10^−5 M, 48 h
  Growth percent (G%): 7.11%
[27]; SNB-19, five-dose
  TGI: 1100 nM
[28]; BT-549, 10^−5 M, 48 h
  Growth percent (G%): 37.99%
[28]; BT-549, five-dose
  TGI: 1320 nM
[28]; Homo sapiens, BT-549
  GI50: 300 nM
[28]; Homo sapiens, BT-549, read-out: LC50
  CC50: 6760 nM
[29]; Homo sapiens, MOLT-4
  GI50: 440 nM
[29]; Homo sapiens, MOLT-4, read-out: LC50
  CC50: > 100000 nM
[29]; MOLT-4, 10^−5 M, 48 h
  Growth percent (G%): 18.44%
[29]; MOLT-4, five-dose
  TGI: 3160 nM
[30]; Homo sapiens, SF-539
  GI50: 230 nM
[30]; Homo sapiens, SF-539, read-out: LC50
  CC50: 2090 nM
[30]; SF-539, 10^−5 M, 48 h
  Growth percent (G%): −27.99%
[30]; SF-539, five-dose
  TGI: 560 nM
[31]; Homo sapiens, OVCAR-5
  GI50: 3470 nM
[31]; Homo sapiens, OVCAR-5, read-out: LC50
  CC50: 40700 nM
[31]; OVCAR-5, 10^−5 M, 48 h
  Growth percent (G%): 52.70%
[31]; OVCAR-5, five-dose
  TGI: 14790 nM
[32]; Homo sapiens, SF-295
  GI50: 630 nM
[32]; Homo sapiens, SF-295, read-out: LC50
  CC50: 6610 nM
[32]; SF-295, 10^−5 M, 48 h
  Growth percent (G%): −1.34%
[32]; SF-295, five-dose
  TGI: 2290 nM
[33]; Homo sapiens, UO-31
  GI50: 190 nM
[33]; Homo sapiens, UO-31, read-out: LC50
  CC50: 2510 nM
[33]; UO-31, 10^−5 M, 48 h
  Growth percent (G%): −54.91%
[33]; UO-31, five-dose
  TGI: 600 nM
[34]; Homo sapiens, M14
  GI50: 400 nM
[34]; Homo sapiens, M14, read-out: LC50
  CC50: 4570 nM
[34]; M14, 10^−5 M, 48 h
  Growth percent (G%): 10.44%
[34]; M14, five-dose
  TGI: 1510 nM
[35]; Homo sapiens, SK-OV-3
  GI50: 350 nM
[35]; Homo sapiens, SK-OV-3, read-out: LC50
  CC50: 5620 nM
[35]; SK-OV-3, 10^−5 M, 48 h
  Growth percent (G%): 1.64%
[35]; SK-OV-3, five-dose
  TGI: 1780 nM
[36]; Homo sapiens, SK-MEL-5
  GI50: 1300 nM
[36]; Homo sapiens, SK-MEL-5, read-out: LC50
  CC50: 3720 nM
[36]; SK-MEL-5, 10^−5 M, 48 h
  Growth percent (G%): 12.31%
[36]; SK-MEL-5, five-dose
  TGI: 1200 nM
